In brackets after ≈: the same amount, converted by molar mass. Several values for one entry are separate records, joined by “and”; a condition that tells them apart may be missing. Identical values can stand only once.
Columns and labels:
[1] = Compound was evaluated for cytotoxicity to KB cells (derived from human epidermoid carcinoma); type: cell-based; settings: read-out: ED50 (the source's name)
How it was run: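 KB cells grown in culture and tested under the National Cancer Institute cytotoxicity protocol. The value is reported as ED50 in mcg/mL.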

[2] = system: Human alphaherpesvirus 2; assay: Concentration required to inhibit HSV type 2 strain MS induced cytopathogenic affects by 50%; type: functional
How it was run: (§1)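 Inhibition of cytopathogenic effect caused by HSV-1 strain 377 or HSV-2 strain MS, replicating in secondary rabbit kidney cell cultures or in Vero cells. MIC₅₀ is the concentration giving 50% inhibition of virus-induced CPE. Ranges are pooled from several tests in either host cell type.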

[3] = system: Mus musculus; assay: Antineoplastic activity of compound in mice inoculated with 10e 5 L1210 leukemia cells was measured as T/C after ip administration of 50 mg/kg; type: functional; settings: route intraperitoneal
How it was run: (§2)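 L1210 leukemia, 10⁵ cells inoculated intraperitoneally into mice on day 0, following NCI protocols. Compound given intraperitoneally as a solution or suspension once daily on days 1-9. T/C % compares lifespan of treated mice with untreated leukemic control mice.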

[4] = system: L1210; assay: Antineoplastic activity of compound in mice inoculated with 10e 5 L1210 leukemia cells was measured as weight change after ip administration of 50 mg/kg; type: functional, Mus musculus; settings: route intraperitoneal
How it was run: (§3)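 Mice received 10⁵ L1210 leukemia cells ip on day 0, then compound ip as a solution or suspension q.d. days 1-9, following NCI protocols. Weight-change difference is the mean weight change of treated mice minus that of untreated leukemic controls, both measured on day 5.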

[5] = system: Human alphaherpesvirus 1; assay: In vitro antiviral activity in secondary cultures of rabbit kidney cells infected with HSV type 1 strain 377; type: functional
How it was run: (§4)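 Scored as a virus rating (VR) from inhibition of CPE caused by HSV-1 strain 377 or HSV-2 strain MS in secondary rabbit kidney cultures or Vero cells. VR ≥1.0 means definite activity, 0.5-0.9 marginal to moderate, and <0.5 usually none. Ranges are pooled from several tests.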

[6] = system: Human alphaherpesvirus 1; assay: Concentration required to inhibit HSV type 1 strain 377 induced cytopathogenic affects by 50%; type: functional; how it was run: as §1
[7] = system: Human alphaherpesvirus 2; assay: In vitro antiviral activity in secondary cultures of rabbit kidney cells infected with HSV type 2 strain MS; type: functional; how it was run: as §4
[8] = system: Mus musculus; assay: Antineoplastic activity of compound in mice inoculated with 10e 5 L1210 leukemia cells was measured as T/C after ip administration of 200 mg/kg; type: functional; settings: route intraperitoneal; how it was run: as §2
[9] = system: Human alphaherpesvirus 1; assay: In vitro antiviral activity in secondary cultures of rabbit kidney cells against HSV type 1 strain 377; type: functional; how it was run: as §4
[10] = system: L1210; assay: Antineoplastic activity of compound in mice inoculated with 10e 5 L1210 leukemia cells was measured as weight change after ip administration of 200 mg/kg; type: functional, Mus musculus; settings: route intraperitoneal; how it was run: as §3
[11] = system: Human alphaherpesvirus 1; assay: In vitro antiviral activity in secondary cultures of rabbit kidney cells infected with HSV type 1 strain HF; type: functional
[12] = system: Vaccinia virus; assay: In vitro for antiviral activity in secondary cultures of rabbit kidney cells infected with vaccinia virus; type: functional, Orthopoxvirus vaccinia
[13] = system: Human alphaherpesvirus 1; assay: Concentration required to inhibit HSV type 1 strain HF induced cytopathogenic affects by 50%; type: functional
[14] = system: Human alphaherpesvirus 1; assay: In vitro antiviral activity in secondary cultures of rabbit kidney cells against HSV type 1 strain 377; 2.5-3.1; type: functional; how it was run: as §4
[15] = system: Human alphaherpesvirus 2; assay: Concentration required to inhibit HSV type 2 strain MS induced cytopathogenic affects by 50%; 6.4-30; type: functional; how it was run: as §1
[16] = system: Human alphaherpesvirus 1; assay: Concentration required to inhibit HSV type 1 strain 377 induced cytopathogenic affects by 50%; 6.4-9.8; type: functional; how it was run: as §1
[17] = system: Human alphaherpesvirus 2; assay: In vitro antiviral activity in secondary cultures of rabbit kidney cells against HSV type 2 strain MS; 1.6-2.3; type: functional; how it was run: as §4
[18] = system: Mus musculus; assay: Antineoplastic activity of compound in mice inoculated with 10e 5 L1210 leukemia cells was measured as T/C after ip administration of 100 […]; type: functional; how it was run: as §2
[19] = system: Mus musculus; assay: Antineoplastic activity of compound in mice inoculated with 10e 5 L1210 leukemia cells was measured as T/C after ip administration of 200 […]; type: functional; how it was run: as §2
[20] = system: L1210; assay: Antineoplastic activity of compound in mice inoculated with 10e 5 L1210 leukemia cells was measured as weight change after ip administration of 100 […]; type: functional, Mus musculus; how it was run: as §3
[21] = system: L1210; assay: Antineoplastic activity of compound in mice inoculated with 10e 5 L1210 leukemia cells was measured as weight change after ip administration of 200 […]; type: functional, Mus musculus; how it was run: as §3
[22] = system: Mus musculus; assay: Antineoplastic activity of compound in mice inoculated with 10e 5 L1210 leukemia cells was measured as T/C after ip administration of 100 mg/kg; type: functional; settings: route intraperitoneal; how it was run: as §2
[23] = system: L1210; assay: Antineoplastic activity of compound in mice inoculated with 10e 5 L1210 leukemia cells was measured as weight change after ip administration of 100 mg/kg; type: functional, Mus musculus; settings: route intraperitoneal; how it was run: as §3
[24] = system: Mus musculus; assay: Antineoplastic activity of compound in mice inoculated with 10e 5 L1210 leukemia cells was measured as T/C after ip administration of 25 […]; type: functional; how it was run: as §2
[25] = system: L1210; assay: Antineoplastic activity of compound in mice inoculated with 10e 5 L1210 leukemia cells was measured as weight change after ip administration of 50 […]; type: functional, Mus musculus; how it was run: as §3
[26] = system: Mus musculus; assay: Antineoplastic activity of compound in mice inoculated with 10e 5 L1210 leukemia cells was measured as T/C after ip administration of 50 […]; type: functional; how it was run: as §2
[27] = system: L1210; assay: Antineoplastic activity of compound in mice inoculated with 10e 5 L1210 leukemia cells was measured as weight change after ip administration of 25 […]; type: functional, Mus musculus; how it was run: as §3
[28] = Human alphaherpesvirus 1, read-out: MIC50

Structure (SMILES): Nc1nc(N)c2ncn(C3CC(O)C(CO)C3)c2n1 (stereo unspecified)
- CC50 [1]: > 100 µg/mL
- MIC50 [2]: 2.4 µg/mL (≈ 9.08 µM)
- T/C [3]: 104%
- Weight change [4]: -2.8 g
- Virus rating [5]: 4.5
- MIC50 [6]: 0.3 µg/mL (≈ 1.14 µM)
- MIC50 [6, 28]: 0.6 µg/mL (≈ 2.27 µM)
- Virus rating [7]: 2.9
- T/C [8]: 79%
- Virus rating [9]: 4.7
- Weight change [10]: -5.5 g

Structure (SMILES): OCC1CC(n2nnc3c(O)ncnc32)C(O)C1O (stereo unspecified)
- Virus rating [11]: 1.5
- Virus rating [12]: 1.2
- MIC50 [13, 28]: 298 µg/mL (≈ 1120 µM)

Structure (SMILES): Nc1ncnc2c1ncn2[C@@H]1O[C@H](CO)[C@@H](O)[C@@H]1O [VIDARABINE]
- Virus rating [14]: 2.5
- MIC50 [15]: 6.4 µg/mL (≈ 23.9 µM)
- MIC50 [16]: 6.4 µg/mL (≈ 23.9 µM)
- Virus rating [17]: 1.6

Structure (SMILES): Nc1nc(O)c2nnn(C3CC(O)C(CO)C3)c2n1 (stereo unspecified)
- CC50 [1]: > 100 µg/mL
- T/C [18]: 100%
- MIC50 [2]: 6.9 µg/mL (≈ 25.9 µM)
- T/C [19]: 104%
- Virus rating [5]: 4.2
- Weight change [20]: -2.4 g
- MIC50 [6, 28]: 0.6 µg/mL (≈ 2.25 µM)
- Virus rating [7]: 2.1
- Weight change [21]: -3.2 g

Structure (SMILES): Nc1nc(Cl)c2ncn(C3CC(O)C(CO)C3)c2n1 (stereo unspecified)
- CC50 [1]: 62 µg/mL (≈ 219 µM)
- T/C [18]: 106%
- MIC50 [2]: 37 µg/mL (≈ 130 µM)
- T/C [19]: 106%
- Virus rating [5]: 1.9
- Weight change [20]: -1 g
- MIC50 [6, 28]: 8.1 µg/mL (≈ 28.5 µM)
- Virus rating [7]: 2
- Weight change [21]: -2.2 g

Structure (SMILES): Nc1nc(N)c2nnn(C3CC(O)C(CO)C3)c2n1 (stereo unspecified)
- CC50 [1]: > 100 µg/mL
- MIC50 [2]: 10 µg/mL (≈ 37.7 µM)
- Virus rating [5]: 4 and 4.4
- MIC50 [6]: 2 µg/mL (≈ 7.54 µM)
- MIC50 [6, 28]: < 3.2 µg/mL
- Virus rating [7]: 2.3
- T/C [22]: 96%
- T/C [8]: 92%
- Weight change [23]: -0.7 g
- Weight change [10]: -1.1 g

Structure (SMILES): OCC1CC(n2cnc3c(O)ncnc32)C(O)C1O (stereo unspecified)
- Virus rating [11]: 2.1
- Virus rating [12]: 1.9
- MIC50 [13, 28]: 97 µg/mL (≈ 364 µM)

Structure (SMILES): Nc1nc(S)c2ncn(C3CC(O)C(CO)C3)c2n1 (stereo unspecified)
- CC50 [1]: > 100 µg/mL
- T/C [18]: 91%
- MIC50 [2]: 32 µg/mL (≈ 114 µM)
- T/C [19]: 108%
- Virus rating [5]: 4.9
- Weight change [20]: -0.2 g
- MIC50 [6, 28]: < 3.2 µg/mL
- Virus rating [7]: 1.7
- Weight change [21]: 0.5 g

Structure (SMILES): Nc1ncnc2c1ncn2[C@@H]1C[C@H](CO)[C@@H](O)[C@@H]1O
- Virus rating [11]: 2.2 and 3.5
- Virus rating [12]: 1.5 and 1.7

Structure (SMILES): Nc1ccn([C@@H]2C[C@H](CO)[C@@H](O)[C@H]2O)c(=O)n1 (stereo in doubt; form 1)
- MIC50 [13]: 93 µg/mL and <32 µg/mL

Structure (SMILES): Nc1nc(Cl)c2nnn(C3CC(O)C(CO)C3)c2n1 (stereo unspecified)
- T/C [24]: 118%
- CC50 [1]: 10 µg/mL (≈ 35.1 µM)
- T/C [18]: 100%
- MIC50 [2]: 23 µg/mL (≈ 80.8 µM)
- T/C [19]: 78%
- Virus rating [5]: 5 and 4.5
- Weight change [25]: -1.5 g
- Weight change [20]: -3.4 g
- MIC50 [6]: 1.6 µg/mL (≈ 5.62 µM)
- MIC50 [6, 28]: < 1 µg/mL
- Virus rating [7]: 1.9
- T/C [26]: 105%
- Weight change [27]: -1 g
- Weight change [21]: -4.4 g

Structure (SMILES): Nc1ccn([C@@H]2C[C@H](CO)[C@@H](O)[C@H]2O)c(=O)n1 (stereo in doubt; form 2)
- Virus rating [11]: 0.8
- Virus rating [12]: 0.9
- MIC50 [2]: 2.4 µg/mL (≈ 9.95 µM)
- MIC50 [13]: 68 µg/mL (≈ 282 µM)
- Virus rating [7]: 3.2

Structure (SMILES): Cc1cn(C2CC(CO)C(O)C2O)c(=O)[nH]c1=O (stereo unspecified)
- MIC50 [2]: 7 µg/mL (≈ 27.3 µM)
- Virus rating [5]: 5.4
- MIC50 [6, 28]: 0.8 µg/mL (≈ 3.12 µM)
- Virus rating [7]: 3.2

Structure (SMILES): Nc1nc(O)c2ncn([C@@H]3C[C@H](CO)[C@@H](O)C3)c2n1
- CC50 [1]: 95 µg/mL (≈ 358 µM)
- T/C [18]: 96%
- MIC50 [2]: 0.8 µg/mL (≈ 3.02 µM)
- Virus rating [5]: >=4.6
- Weight change [20]: -3.7 g
- MIC50 [6, 28]: < 0.3 µg/mL
- Virus rating [7]: 3.7

Source: ChEMBL document CHEMBL1122513, “Synthesis and antiviral activity of carbocyclic analogues of 2'-deoxyribofuranosides of 2-amino-6-substituted-purines and of 2-amino-6-substituted-8-azapurines” (J Med Chem, 1984)
